Results as given in ChEMBL document CHEMBL4043300, “2 H-1,2,3-Triazole-Based Dipeptidyl Nitriles: Potent, Selective, and Trypanocidal Rhodesain Inhibitors by Structure-Based Design” (J Med Chem, 2018).
≈ marks a conversion by molar mass, not a printed value.

Experiments:
[1] = system: Trypanosoma brucei rhodesiense; test: Antitrypanosomal activity against bloodstream form of Trypanosoma brucei rhodesiense STIB 900 assessed as parasite growth inhibition after 16 hrs by Alamar blue assay; assay type: functional; conditions: STIB 900, 16 h
Method in brief: (§1)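 Bloodstream STIB 900 trypomastigotes, 1x10⁴ per well, exposed to eleven 3-fold serial dilutions at 37 °C/5% CO₂ for the stated pulse time. Parasites were then pelleted and washed four times, and an aliquot was regrown 72 h drug-free in triplicate plates. Resazurin was added for 2–4 h, fluorescence read at ex 536/em 588 nm, and IC50 taken by linear regression of sigmoidal curves. Melarsoprol served as control.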

[2] = system: Trypanosoma brucei rhodesiense; test: Antitrypanosomal activity against bloodstream form of Trypanosoma brucei rhodesiense STIB 900 assessed as parasite growth inhibition after 2 hrs by Alamar blue assay; assay type: functional; conditions: STIB 900, 2 h; method in brief: as §1
[3] = Selectivity index, ratio of Ki for human CatL to Ki for Trypanosoma brucei rhodesiense rhodesain
Method in brief: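 Ki(hCatL)/Ki(RD). Fluorimetric assays at 25 °C: RD in 50 mM sodium acetate pH 5.5; hCatL in 50 mM Tris pH 6.5; both buffers with 5 mM EDTA, 200 mM NaCl, 0.005% Brij35. Ki derived from IC50 by Cheng-Prusoff. Each value is the mean of two measurements, each done in duplicate.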

[4] = Selectivity index, ratio of IC50 for rat L6 cells to IC50 for bloodstream form of Trypanosoma brucei rhodesiense STIB 900; assay type: toxicity; conditions: read-out: Ratio IC50
Method in brief: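 Ratio of L-6 rat skeletal myoblast IC50 to T. b. rhodesiense STIB 900 bloodstream trypomastigote IC50, both from Alamar Blue growth-inhibition assays. Each IC50 is the mean of at least 2 measurements.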

[5] = Solubility of the compound at pH 6.5 by LYSA; assay type: physicochemical; conditions: buffer
Method in brief: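 Lyophilization solubility assay at pH 6.5.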

Rhodesain = Rhodesain (Trypanosoma brucei rhodesiense, UniProt Q95PM0); test: Inhibition of Trypanosoma brucei rhodesiense rhodesain using Cbz-Phe-Arg-AMC as substrate by fluorimetric method
Method in brief: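 Fluorescence-based assay run at 25 °C in 50 mM sodium acetate pH 5.5 with 5 mM EDTA, 200 mM NaCl and 0.005% Brij35. IC50 values were converted to Ki with the Cheng-Prusoff equation. Values are the average of two measurements, each done in duplicate.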

[6] = system: Trypanosoma brucei rhodesiense; test: Antitrypanosomal activity against bloodstream form of Trypanosoma brucei rhodesiense STIB 900 assessed as parasite growth inhibition after 72 hrs by Alamar blue assay; assay type: functional; conditions: STIB 900, 72 h
Method in brief: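 Standard 72 h growth-inhibition assay with STIB 900 bloodstream trypomastigotes and Alamar Blue read-out. Value is the mean of at least 2 measurements.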

Procathepsin L = Procathepsin L (Homo sapiens, UniProt P07711); test: Inhibition of human CatL using Cbz-Phe-Arg-AMC as substrate measured over 30 mins by fluorimetric method
Method in brief: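 Human cathepsin L in a fluorimetric assay in 50 mM Tris pH 6.5, 5 mM EDTA, 200 mM NaCl, 0.005% Brij35 at 25 °C. Ki was calculated from IC50 by Cheng-Prusoff. Value is the average of two measurements, each in duplicate.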

[7] = system: Trypanosoma brucei rhodesiense; test: Antitrypanosomal activity against bloodstream form of Trypanosoma brucei rhodesiense STIB 900 assessed as parasite growth inhibition after 6 hrs by Alamar blue assay; assay type: functional; conditions: STIB 900, 6 h; method in brief: as §1
[8] = system: Trypanosoma brucei rhodesiense; test: Antitrypanosomal activity against bloodstream form of Trypanosoma brucei rhodesiense STIB 900 assessed as parasite growth inhibition after 48 hrs by Alamar blue assay; assay type: functional; conditions: STIB 900, 48 h; method in brief: as §1
L6 = test: Cytotoxicity against rat L6 cells after 72 hrs by Alamar blue assay; assay type: cell-based; conditions: L6, 72 h
Method in brief: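 Rat skeletal myoblast L6 cells in an Alamar Blue growth-inhibition assay. Value is the mean of at least 2 measurements.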

[9] = system: Trypanosoma brucei rhodesiense; test: Antitrypanosomal activity against bloodstream form of Trypanosoma brucei rhodesiense STIB 900 assessed as parasite growth inhibition after 24 hrs by Alamar blue assay; assay type: functional; conditions: STIB 900, 24 h; method in brief: as §1
[10] = Half life in C57BL/6J mouse at 1.5 mg/kg, iv as bolus dose by LC-MS/MS analysis; assay type: ADME, organism-based; conditions: in vivo
Method in brief: (§2)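 Mice given single i.v. dose in N-methylpyrrolidinone / 40% (v/v) aqueous hydroxypropyl-γ-cyclodextrin (30/70 v/v). Blood into K₂EDTA at 5 min, 15 min, 30 min, 1, 2, 4, 8 h, sublingually or by terminal cardiac puncture under isoflurane. Plasma spun at 3000 × g, 5 min, 4 °C, stored at -20 °C. Plasma levels by LC–MS/MS; parameters by non-compartmental analysis.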

[11] = Intrinsic clearance in human liver microsomes at 2 uM after 30 mins in presence of NADPH by LC-MS/MS method; assay type: ADME, microsome; conditions: read-out: CLH
[12] = Clearance in C57BL/6J mouse at 1.5 mg/kg, iv as bolus dose by LC-MS/MS analysis; assay type: ADME, organism-based; conditions: in vivo; method in brief: as §2
[13] = Intrinsic clearance in mouse liver microsomes at 2 uM after 30 mins in presence of NADPH by LC-MS/MS method; assay type: ADME, microsome; conditions: read-out: CLH
[14] = Volume of distribution at steady state in C57BL/6J mouse at 1.5 mg/kg, iv as bolus dose by LC-MS/MS analysis; assay type: ADME, organism-based; conditions: in vivo, read-out: Vdss; method in brief: as §2
[15] = Permeability of the compound after 15 hrs by PAMPA; assay type: physicochemical; conditions: read-out: permeability
[16] = Octanol-water intrinsic distribution co-efficient, log D of the compound at 100 uM at pH 7.4 after 16 to 22 hrs by CAMDIS assay; assay type: physicochemical
Method in brief: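 Octanol/aqueous buffer (pH 7.4) intrinsic distribution coefficient measured in the CAMDIS carrier-mediated distribution system.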

Cytochrome P450 3A4 = Cytochrome P450 3A4 (Homo sapiens, UniProt P08684); test: Inhibition of CYP3A4 in human liver microsomes using DBF as substrate by fluorescence assay; assay type: ADME
Method in brief: (§3)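 Human liver microsomes with CYP-selective substrate metabolism reactions for 2C9, 2D6 and 3A4.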

[17] = Unbound fraction in human plasma; assay type: ADME, cell-free
Cytochrome P450 2D6 = Cytochrome P450 2D6 (Homo sapiens, UniProt P10635); test: Inhibition of CYP2D6 in human liver microsomes using AMMC as substrate by fluorescence assay; assay type: ADME; method in brief: as §3
Cytochrome P450 2C9 = Cytochrome P450 2C9 (Homo sapiens, UniProt P11712); test: Inhibition of CYP2C9 in human liver microsomes using MFC as substrate by fluorescence assay; assay type: ADME; method in brief: as §3
[18] = system: Trypanosoma brucei rhodesiense; test: Antitrypanosomal activity against bloodstream form of Trypanosoma brucei rhodesiense STIB 900 infected in NMRI mouse assessed as reduction of parasitemia at 50 mg/kg, po administered for 3 consecutive days starting 1 day post infection measured at 24 hrs post last dose relative to control; assay type: functional; set-up: scale not given: the % may be the effect or the level left
Method in brief: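 Female mice infected with STIB900 were dosed orally at 50 mg/kg/day on three consecutive days, starting 1 day post-infection. Compound was in 100% DMSO diluted 10-fold in distilled water, given at 0.1 mL/10 g. Tail-blood parasitaemia was measured 24 h after the last dose versus 4 untreated infected controls. Values are means of 2 mice.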

[19] = Volume of distribution at steady state in C57BL/6J mouse at 0.8 mg/kg, iv as bolus dose by LC-MS/MS analysis; assay type: ADME, organism-based; conditions: in vivo, read-out: Vdss
Method in brief: (§4)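 Mice received intravenous compound in N-methylpyrrolidinone / 40% aqueous hydroxypropyl-γ-cyclodextrin (30/70). Blood was drawn into K₂EDTA at 5 min, 15 min, 30 min, 1, 2, 4 and 8 h, and plasma was separated at 3000 × g for 5 min at 4 °C and stored at -20 °C. Plasma levels were measured by LC–MS/MS, and parameters derived by non-compartmental analysis.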

[20] = Half life in C57BL/6J mouse at 0.8 mg/kg, iv as bolus dose by LC-MS/MS analysis; assay type: ADME, organism-based; conditions: in vivo; method in brief: as §4
[21] = Clearance in C57BL/6J mouse at 0.8 mg/kg, iv as bolus dose by LC-MS/MS analysis; assay type: ADME, organism-based; conditions: in vivo; method in brief: as §4
[22] = Half life in C57BL/6J mouse at 1.3 mg/kg, iv as bolus dose by LC-MS/MS analysis; assay type: ADME, organism-based; conditions: in vivo; method in brief: as §4
[23] = Clearance in C57BL/6J mouse at 1.3 mg/kg, iv as bolus dose by LC-MS/MS analysis; assay type: ADME, organism-based; conditions: in vivo; method in brief: as §4
[24] = Volume of distribution at steady state in C57BL/6J mouse at 1.3 mg/kg, iv as bolus dose by LC-MS/MS analysis; assay type: ADME, organism-based; conditions: in vivo, read-out: Vdss; method in brief: as §4
MDR1 (P-gp) = test: Efflux ratio of permeability across pig LLC-PK1 cells expressing human MDR1 at 1 uM after 3.5 hrs by LC-MS/MS analysis; assay type: ADME, cell-based, Sus scrofa
Method in brief: (§5)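 LLC-PK1 monolayers stably transfected with human MDR1 or mouse Mdr1a, grown in Medium 199/10% FCS with colchicine on permeable inserts and used day 4 after seeding. 1 μM compound added apical or basolateral; transport run in both directions in triplicate, 37 °C, 5% CO₂. Donor and receiver sampled at 3.5 h, quantified by LC–MS/MS. Lucifer yellow checked monolayer tightness.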

Mdr1a (P-gp) = test: Efflux ratio of permeability across pig LLC-PK1 cells expressing mouse Mdr1a at 1 uM after 3.5 hrs by LC-MS/MS analysis; assay type: ADME, cell-based, Sus scrofa; method in brief: as §5

Sequence of Procathepsin L (P07711 whole entry): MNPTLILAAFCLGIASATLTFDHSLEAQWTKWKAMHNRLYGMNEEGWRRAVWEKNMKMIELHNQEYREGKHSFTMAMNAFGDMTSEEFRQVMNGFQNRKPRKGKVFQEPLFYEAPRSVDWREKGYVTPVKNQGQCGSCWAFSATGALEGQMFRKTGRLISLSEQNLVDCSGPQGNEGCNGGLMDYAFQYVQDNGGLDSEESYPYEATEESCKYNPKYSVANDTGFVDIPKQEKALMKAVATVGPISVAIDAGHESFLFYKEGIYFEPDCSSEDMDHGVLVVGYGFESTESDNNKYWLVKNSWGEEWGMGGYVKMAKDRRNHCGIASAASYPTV
Sequence of Cytochrome P450 3A4 (P08684 whole entry): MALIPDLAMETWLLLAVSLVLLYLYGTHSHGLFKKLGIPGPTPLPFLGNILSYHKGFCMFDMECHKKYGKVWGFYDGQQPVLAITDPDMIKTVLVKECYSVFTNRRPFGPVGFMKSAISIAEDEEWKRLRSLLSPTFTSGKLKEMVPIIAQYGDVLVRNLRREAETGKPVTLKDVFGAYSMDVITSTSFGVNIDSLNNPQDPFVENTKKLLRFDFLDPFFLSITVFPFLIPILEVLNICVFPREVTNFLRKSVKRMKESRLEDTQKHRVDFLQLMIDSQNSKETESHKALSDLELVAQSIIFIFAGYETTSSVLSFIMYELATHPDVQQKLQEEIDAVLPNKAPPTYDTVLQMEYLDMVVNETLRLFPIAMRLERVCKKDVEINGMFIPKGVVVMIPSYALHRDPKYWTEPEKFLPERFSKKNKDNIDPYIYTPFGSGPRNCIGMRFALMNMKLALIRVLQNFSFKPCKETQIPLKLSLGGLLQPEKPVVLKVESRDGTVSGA
Sequence of Cytochrome P450 2C9 (P11712 whole entry): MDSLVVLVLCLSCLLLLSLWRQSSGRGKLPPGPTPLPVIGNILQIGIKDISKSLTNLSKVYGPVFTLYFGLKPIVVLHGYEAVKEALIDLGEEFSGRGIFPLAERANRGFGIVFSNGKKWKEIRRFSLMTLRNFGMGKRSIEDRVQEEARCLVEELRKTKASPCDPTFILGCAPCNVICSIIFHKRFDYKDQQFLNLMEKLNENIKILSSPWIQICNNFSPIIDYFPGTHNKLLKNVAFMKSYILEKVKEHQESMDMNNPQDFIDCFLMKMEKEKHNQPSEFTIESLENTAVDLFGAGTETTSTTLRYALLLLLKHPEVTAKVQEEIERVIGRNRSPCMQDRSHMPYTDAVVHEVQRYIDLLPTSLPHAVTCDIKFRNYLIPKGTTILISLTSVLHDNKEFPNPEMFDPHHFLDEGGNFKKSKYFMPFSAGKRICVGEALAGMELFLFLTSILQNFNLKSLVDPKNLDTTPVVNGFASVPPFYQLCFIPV
Sequence of Rhodesain (Q95PM0 whole entry): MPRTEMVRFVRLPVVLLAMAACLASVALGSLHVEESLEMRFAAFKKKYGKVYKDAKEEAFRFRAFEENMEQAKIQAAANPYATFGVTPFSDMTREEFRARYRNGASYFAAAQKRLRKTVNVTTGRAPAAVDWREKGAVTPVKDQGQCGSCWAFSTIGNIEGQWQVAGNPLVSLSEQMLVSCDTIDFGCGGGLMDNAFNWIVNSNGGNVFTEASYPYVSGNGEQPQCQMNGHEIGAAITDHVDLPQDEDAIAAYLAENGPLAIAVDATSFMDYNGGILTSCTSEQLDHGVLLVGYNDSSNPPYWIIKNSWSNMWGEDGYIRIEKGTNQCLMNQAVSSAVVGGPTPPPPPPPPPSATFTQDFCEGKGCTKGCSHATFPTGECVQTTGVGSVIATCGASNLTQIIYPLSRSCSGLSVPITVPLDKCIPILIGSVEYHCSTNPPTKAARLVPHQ
Sequence of Cytochrome P450 2D6 (P10635 whole entry): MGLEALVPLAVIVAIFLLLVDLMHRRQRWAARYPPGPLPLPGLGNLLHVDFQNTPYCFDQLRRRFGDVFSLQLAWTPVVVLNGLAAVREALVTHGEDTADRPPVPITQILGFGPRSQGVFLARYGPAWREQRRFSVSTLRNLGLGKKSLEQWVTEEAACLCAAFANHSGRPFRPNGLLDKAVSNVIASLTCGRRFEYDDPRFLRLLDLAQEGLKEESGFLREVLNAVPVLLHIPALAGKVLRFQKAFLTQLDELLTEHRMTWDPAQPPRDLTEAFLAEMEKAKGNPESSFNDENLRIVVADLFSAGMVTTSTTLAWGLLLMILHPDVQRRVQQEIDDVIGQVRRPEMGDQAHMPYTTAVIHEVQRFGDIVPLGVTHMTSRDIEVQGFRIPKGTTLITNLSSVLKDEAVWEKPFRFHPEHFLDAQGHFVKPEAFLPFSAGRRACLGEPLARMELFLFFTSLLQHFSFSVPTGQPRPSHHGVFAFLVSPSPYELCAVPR

Structure (SMILES)	Ratio Ki [3]	selectivity ratio [4]	solubility [5] [µg/mL]	Ki (Rhodesain) [nM]	IC50 [6] [nM]	Ki (Procathepsin L) [nM]	IC50 (L6) [nM]	half-life [10] [h]	microsomal CLint at 2 µM [11] [µL/min/mg]	clearance [12] [mL/min/kg]	microsomal CLint at 2 µM [13] [µL/min/mg]	Vd [14] [L/kg]	Papp at 15 h [15] [×10⁻⁶ cm/s]	logD at 100 µM [16]	IC50 (Cytochrome P450 3A4) [nM]	fraction unbound [17]	IC50 (Cytochrome P450 2D6) [nM]	IC50 (Cytochrome P450 2C9) [nM]	Activity [18] [%]	also measured
N#CC1(NC(=O)[C@H](Cc2ccc(OC(F)(F)F)c(Cl)c2)NC(=O)c2cnn(-c3ccccc3)n2)CC1	28	3580	< 0.3	2.9	5	81.7	17900	–	–	–	–	–	–	–	–	–	–	–	–	IC50 [1]: > 1000 nM; IC50 [2]: > 1000 nM; IC50 [7]: > 1000 nM; IC50 [8]: 462 nM; IC50 [9]: 556 nM
N#CC1(NC(=O)[C@H](Cc2ccc(OC(F)(F)F)c(Cl)c2)NC(=O)c2cnn(-c3cccnc3)n2)CC1	10	–	4.2 (≈ 8.08 µM)	36	1	353	> 10000	0.94	< 10	22.6	11	0.8	0.447	3.7	8000	0.0395	2000	7000	–	–
Cn1ncc(C(=O)N[C@@H](Cc2ccc(OC(F)(F)F)c(Cl)c2)C(=O)NC2(C#N)CC2)n1	0.7	–	53 (≈ 116 µM)	23	40	15	> 10000	1.52	< 10	22.8	< 10	2.7	0.12	3.09	> 50000	0.226	6000	> 50000	53.6	–
N#CC1(NC(=O)[C@H](Cc2ccc(OC(F)(F)F)c(Cl)c2)NC(=O)c2cnn(-c3ccc(F)nc3)n2)CC1	10	1170	0.5 (≈ 0.93 µM)	14	6	143	6990	–	< 10	–	< 10	–	0.291	–	47000	0.0148	1000	11000	40.8	Vd [19]: 1.2 L/kg; half-life [20]: 1.42 h; clearance [21]: 10.2 mL/min/kg
CC(C)n1ncc(C(=O)N[C@@H](Cc2ccc(OC(F)(F)F)c(Cl)c2)C(=O)NC2(C#N)CC2)n1	0.2	–	4 (≈ 8.25 µM)	18	4	4	> 10000	1.53	11	32.9	26	3	0.138	4.61	–	0.0826	–	–	–	–
CC(C)(C)n1ncc(C(=O)N[C@@H](Cc2ccc(OC(F)(F)F)c(Cl)c2)C(=O)NC2(C#N)CC2)n1	0.3	1900	0.9 (≈ 1.8 µM)	31	4	8	7630	–	< 10	–	17	–	2.86	4.87	> 50000	–	500	5000	–	half-life [22]: 1.3 h; clearance [23]: 17 mL/min/kg; Vd [24]: 1.7 L/kg
N#CC1(NC(=O)[C@H](Cc2ccc(Cl)c(Cl)c2)NC(=O)c2cnn(-c3ccc(F)cc3)n2)CC1	66	1390	< 0.3	2	7	131	9670	–	< 10	–	< 10	–	1.07	–	> 50000	–	5000	4000	47.2	half-life [22]: > 6.4 h; clearance [23]: < 4.6 mL/min/kg; Vd [24]: < 2.5 L/kg
N#CC1(NC(=O)[C@H](Cc2ccc(OC(F)(F)F)c(Cl)c2)NC(=O)c2cnn(-c3ccc(F)cc3)n2)CC1	36	2090	< 0.3	7.4	9	266	18800	–	< 10	–	< 10	–	–	–	> 50000	–	3000	9000	–	IC50 [1]: > 1000 nM; IC50 [2]: > 1000 nM; IC50 [7]: > 1000 nM; IC50 [8]: 64 nM; efflux ratio at 3.5 h, 1 µM (MDR1 (P-gp)): 6; IC50 [9]: 450 nM; efflux ratio at 3.5 h, 1 µM (Mdr1a (P-gp)): 20
